From ChEMBL document CHEMBL3580617, “Discovery of Benzimidazole CYP11B2 Inhibitors with in Vivo Activity in Rhesus Monkeys” (ACS Med Chem Lett, 2015)
Each block holds one molecule with its values, some of them ahead of it. The source made the active and inactive calls. The rule behind the calls is not given here.

Key:
Homo sapiens [1] = species: Homo sapiens; assay: Selectivity index, ratio of IC50 for CYP2C9 (unknown origin) to IC50 for human CYP11B2
Rhesus monkey [2] = assay: Dose normalized AUC in rhesus monkey at 1 mg/kg, po or 0.5 mg/kg, iv by LC-MS/MS method; format: ADME, organism-based, Macaca mulatta; details: in vivo
Homo sapiens [3] = species: Homo sapiens; assay: Selectivity index, ratio of IC50 for CYP3A4 (unknown origin) to IC50 for human CYP11B2
[4] = target: T1, Cytochrome P450 11B2, mitochondrial (Homo sapiens, UniProt P19099); assay: Inhibition of human CYP11B2 expressed in V79 cells incubated for 1 hr before 11-deoxycorticosterone substrate addition by HTRF-based assay; format: cell-based
T1 sequence (P19099 whole entry): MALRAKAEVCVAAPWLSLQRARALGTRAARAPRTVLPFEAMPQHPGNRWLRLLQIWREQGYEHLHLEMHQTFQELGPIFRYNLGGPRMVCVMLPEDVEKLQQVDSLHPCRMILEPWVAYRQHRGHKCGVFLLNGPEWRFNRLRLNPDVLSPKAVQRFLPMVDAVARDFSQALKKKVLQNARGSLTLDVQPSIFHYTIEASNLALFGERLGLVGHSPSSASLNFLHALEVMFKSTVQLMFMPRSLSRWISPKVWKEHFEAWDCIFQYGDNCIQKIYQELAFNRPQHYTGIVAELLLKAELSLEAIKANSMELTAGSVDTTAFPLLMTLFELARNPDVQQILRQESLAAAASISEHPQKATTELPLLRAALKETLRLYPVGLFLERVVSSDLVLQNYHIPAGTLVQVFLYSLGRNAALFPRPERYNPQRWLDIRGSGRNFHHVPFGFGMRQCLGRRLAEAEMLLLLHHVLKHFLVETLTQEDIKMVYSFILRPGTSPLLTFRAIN
How it was run: (§1)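 Human CYP11B2 and CYP11B1 inhibition was tested in cell-based assays. Selectivity was taken as the hCYP11B1 IC50 divided by the hCYP11B2 IC50.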

[5] = Intrinsic clearance in rhesus monkey liver microsomes at […] incubated for 10 mins before NADPH addition by LC/MS method; format: ADME, Macaca mulatta; details: read-out: CLH
[6] = target: T2, Cytochrome P450 11B1, mitochondrial (Homo sapiens, UniProt P15538); assay: Inhibition of human CYP11B1 expressed in V79 cells incubated for 1 hr before 11-deoxycortisol substrate addition by HTRF-based assay; format: cell-based; how it was run: as §1
T2 sequence (P15538 whole entry): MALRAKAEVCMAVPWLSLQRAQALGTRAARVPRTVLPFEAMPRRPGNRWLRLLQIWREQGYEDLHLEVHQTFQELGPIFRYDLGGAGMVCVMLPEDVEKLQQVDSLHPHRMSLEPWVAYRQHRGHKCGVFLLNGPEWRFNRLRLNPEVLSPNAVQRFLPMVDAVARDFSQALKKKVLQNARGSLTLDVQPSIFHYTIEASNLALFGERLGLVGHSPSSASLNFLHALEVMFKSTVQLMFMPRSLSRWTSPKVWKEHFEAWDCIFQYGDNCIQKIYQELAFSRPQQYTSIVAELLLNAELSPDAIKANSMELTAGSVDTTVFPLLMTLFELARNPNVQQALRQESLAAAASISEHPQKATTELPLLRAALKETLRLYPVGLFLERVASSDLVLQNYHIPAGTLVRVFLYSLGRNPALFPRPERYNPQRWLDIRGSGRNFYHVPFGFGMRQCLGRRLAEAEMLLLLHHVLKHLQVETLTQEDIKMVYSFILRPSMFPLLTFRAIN

[7] = target: T3, Cytochrome P450 11B2, mitochondrial (Rattus norvegicus, UniProt P30099); assay: Inhibition of rat CYP11B2 expressed in V79 cells incubated for 1 hr before 11-deoxycorticosterone substrate addition by HTRF-based assay; format: cell-based; details: v79, 1 h
T3 sequence (P30099 whole entry): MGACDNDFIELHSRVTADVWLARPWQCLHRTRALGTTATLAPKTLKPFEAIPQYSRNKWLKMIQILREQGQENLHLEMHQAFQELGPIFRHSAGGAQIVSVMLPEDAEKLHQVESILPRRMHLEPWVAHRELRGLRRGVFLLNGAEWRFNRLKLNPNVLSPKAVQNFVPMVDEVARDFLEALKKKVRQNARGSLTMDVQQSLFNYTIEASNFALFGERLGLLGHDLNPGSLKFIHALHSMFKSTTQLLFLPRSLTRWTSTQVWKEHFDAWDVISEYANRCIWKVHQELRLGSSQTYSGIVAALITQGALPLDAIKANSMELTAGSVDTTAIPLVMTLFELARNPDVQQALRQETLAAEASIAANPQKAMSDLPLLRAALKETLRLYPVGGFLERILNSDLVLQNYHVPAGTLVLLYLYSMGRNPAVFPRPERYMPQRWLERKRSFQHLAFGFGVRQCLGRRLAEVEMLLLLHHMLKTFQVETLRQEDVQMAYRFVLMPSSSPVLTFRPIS

Cytochrome P450 3A4 = Cytochrome P450 3A4 (Homo sapiens, UniProt P08684); assay: Inhibition of CYP3A4 (unknown origin); format: ADME
Steroid 21-hydroxylase = target: T4, Steroid 21-hydroxylase (Homo sapiens, UniProt P08686); assay: Inhibition of human CYP21 expressed in COS7 cells incubated for 1 hr before […] substrate addition by HTRF-based assay; format: cell-based, COS-7
T4 sequence (P08686 whole entry): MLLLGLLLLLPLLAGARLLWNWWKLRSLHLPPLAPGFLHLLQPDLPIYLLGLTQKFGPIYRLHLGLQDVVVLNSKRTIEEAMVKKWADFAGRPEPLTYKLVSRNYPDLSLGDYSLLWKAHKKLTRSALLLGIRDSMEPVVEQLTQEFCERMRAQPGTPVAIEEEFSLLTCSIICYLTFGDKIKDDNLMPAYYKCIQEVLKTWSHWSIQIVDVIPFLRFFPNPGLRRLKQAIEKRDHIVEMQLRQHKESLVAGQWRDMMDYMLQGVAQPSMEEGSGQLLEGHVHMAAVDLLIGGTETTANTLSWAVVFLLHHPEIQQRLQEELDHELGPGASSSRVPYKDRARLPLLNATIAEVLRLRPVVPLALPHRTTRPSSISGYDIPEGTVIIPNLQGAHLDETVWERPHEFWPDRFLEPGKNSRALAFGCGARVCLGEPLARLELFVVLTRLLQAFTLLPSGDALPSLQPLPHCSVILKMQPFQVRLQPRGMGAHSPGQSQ

Homo sapiens [8] = species: Homo sapiens; assay: Selectivity index, ratio of IC50 for CYP2D6 (unknown origin) to IC50 for human CYP11B2
[9] = Oral bioavailability in rhesus monkey at 1 mg/kg by LC-MS/MS method; format: ADME, organism-based, Macaca mulatta; details: in vivo
[10] = target: T5, Steroid 17-alpha-hydroxylase/17,20 lyase (Homo sapiens, UniProt P05093); assay: Inhibition of human CYP17 expressed in COS7 cells incubated for 1 hr before 17-hydroxypregnenolone substrate addition by EIA method; format: cell-based, COS-7
T5 sequence (P05093 whole entry): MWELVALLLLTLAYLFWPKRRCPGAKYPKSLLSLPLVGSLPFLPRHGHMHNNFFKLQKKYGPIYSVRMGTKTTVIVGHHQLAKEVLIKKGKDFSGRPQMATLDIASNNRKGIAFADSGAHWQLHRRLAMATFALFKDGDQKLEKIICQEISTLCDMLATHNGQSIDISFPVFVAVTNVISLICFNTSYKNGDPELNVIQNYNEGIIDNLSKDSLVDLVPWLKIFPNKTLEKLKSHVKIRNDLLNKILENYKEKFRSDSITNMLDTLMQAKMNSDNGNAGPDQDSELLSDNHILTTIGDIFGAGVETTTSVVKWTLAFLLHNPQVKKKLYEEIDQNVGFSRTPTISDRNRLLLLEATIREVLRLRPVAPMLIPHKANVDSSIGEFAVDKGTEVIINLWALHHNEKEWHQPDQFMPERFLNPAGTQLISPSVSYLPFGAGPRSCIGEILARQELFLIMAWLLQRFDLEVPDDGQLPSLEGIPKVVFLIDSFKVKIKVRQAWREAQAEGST

V79 = assay: Inhibition of rhesus monkey CYP11B2 expressed in V79 cells incubated for 1 hr before 11-deoxycorticosterone substrate addition by HTRF-based assay; format: cell-based; details: Macaca mulatta
[11] = Plasma clearance in rhesus monkey at 1 mg/kg, po or 0.5 mg/kg, iv by LC-MS/MS method; format: ADME, organism-based, Macaca mulatta
Homo sapiens [12] = species: Homo sapiens; assay: Selectivity index, ratio of IC50 for human CYP11B1 to IC50 for human CYP11B2; how it was run: as §1
Rhesus monkey [13] = details: Macaca mulatta; 1 mg/kg
[14] = Oral bioavailability in Sprague-Dawley rat at 2 mg/kg by LC-MS/MS method; format: ADME, organism-based; details: in vivo
How it was run: (§2)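 In the rat pharmacokinetic study, AUC was normalized for dose (μM·h·kg/mg), plasma clearance was expressed in mL/min/kg, and oral bioavailability was calculated.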

[15] = Plasma clearance in Sprague-Dawley rat at 2 mg/kg, po or 1 mg/kg, iv by LC-MS/MS method; format: ADME, organism-based; how it was run: as §2
[16] = Fraction unbound in rat plasma at […] incubated for 4 hrs by equilibrium dialysis and LC/MS method; format: ADME, cell-free
Aromatase = target: T6, Aromatase (Homo sapiens, UniProt P11511); assay: Inhibition of CYP19 (unknown origin) using MFC substrate incubated for 30 mins
T6 sequence (P11511 whole entry): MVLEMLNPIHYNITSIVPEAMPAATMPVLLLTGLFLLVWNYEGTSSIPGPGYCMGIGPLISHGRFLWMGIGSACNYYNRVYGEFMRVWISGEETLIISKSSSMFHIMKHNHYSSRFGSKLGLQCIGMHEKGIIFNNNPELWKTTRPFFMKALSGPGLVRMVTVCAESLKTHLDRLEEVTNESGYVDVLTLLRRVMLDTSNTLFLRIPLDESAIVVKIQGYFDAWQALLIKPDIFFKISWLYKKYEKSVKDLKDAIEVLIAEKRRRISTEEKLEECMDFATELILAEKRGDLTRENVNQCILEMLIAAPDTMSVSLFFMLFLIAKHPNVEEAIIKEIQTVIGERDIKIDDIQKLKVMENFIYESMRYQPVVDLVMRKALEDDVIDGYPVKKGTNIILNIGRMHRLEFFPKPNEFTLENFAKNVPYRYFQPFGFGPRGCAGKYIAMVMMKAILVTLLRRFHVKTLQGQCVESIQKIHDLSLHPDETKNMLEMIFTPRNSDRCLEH

Homo sapiens [17] = species: Homo sapiens; assay: Selectivity index, ratio of IC50 for CYP19 (unknown origin) to IC50 for human CYP11B2
Rattus norvegicus = assay: Dose normalized AUC in Sprague-Dawley rat at 2 mg/kg, po or 1 mg/kg, iv by LC-MS/MS method; format: ADME, organism-based; details: in vivo; how it was run: as §2
Cytochrome P450 2D6 = Cytochrome P450 2D6 (Homo sapiens, UniProt P10635); assay: Inhibition of CYP2D6 (unknown origin); format: ADME
[18] = Intrinsic clearance in rat liver microsomes at […] incubated for 10 mins before NADPH addition by LC/MS method; format: ADME; details: read-out: CLH
Cytochrome P450 2C9 = Cytochrome P450 2C9 (Homo sapiens, UniProt P11712); assay: Inhibition of CYP2C9 (unknown origin); format: ADME
Cytochrome P450 2C9, sequence (P11712 whole entry): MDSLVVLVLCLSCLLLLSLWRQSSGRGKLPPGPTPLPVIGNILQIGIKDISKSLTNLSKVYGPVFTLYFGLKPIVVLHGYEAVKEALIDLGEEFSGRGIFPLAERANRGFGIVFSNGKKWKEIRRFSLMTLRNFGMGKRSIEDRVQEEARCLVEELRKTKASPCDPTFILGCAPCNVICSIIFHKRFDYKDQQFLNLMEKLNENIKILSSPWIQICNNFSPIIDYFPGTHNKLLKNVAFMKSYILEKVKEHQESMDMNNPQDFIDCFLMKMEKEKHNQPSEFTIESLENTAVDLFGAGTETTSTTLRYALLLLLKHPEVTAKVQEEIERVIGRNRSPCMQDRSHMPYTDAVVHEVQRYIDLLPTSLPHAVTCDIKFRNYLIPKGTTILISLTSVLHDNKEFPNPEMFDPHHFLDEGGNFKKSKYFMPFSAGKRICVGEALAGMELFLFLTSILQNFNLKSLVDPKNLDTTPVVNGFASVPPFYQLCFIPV

Cytochrome P450 3A4, sequence (P08684 whole entry): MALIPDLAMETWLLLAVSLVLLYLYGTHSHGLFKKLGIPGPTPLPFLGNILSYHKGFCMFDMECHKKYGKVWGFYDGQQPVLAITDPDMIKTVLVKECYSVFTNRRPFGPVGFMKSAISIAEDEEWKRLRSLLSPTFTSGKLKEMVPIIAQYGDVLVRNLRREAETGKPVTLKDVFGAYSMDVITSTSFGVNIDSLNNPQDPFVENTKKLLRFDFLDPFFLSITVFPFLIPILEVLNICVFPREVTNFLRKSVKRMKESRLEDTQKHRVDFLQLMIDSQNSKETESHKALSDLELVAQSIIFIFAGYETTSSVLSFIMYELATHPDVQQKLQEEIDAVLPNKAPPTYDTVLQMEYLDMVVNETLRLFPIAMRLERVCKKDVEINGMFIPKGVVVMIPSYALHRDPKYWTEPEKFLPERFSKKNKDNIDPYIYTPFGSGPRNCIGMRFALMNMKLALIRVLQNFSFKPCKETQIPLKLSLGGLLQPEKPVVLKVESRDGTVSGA
Cytochrome P450 2D6, sequence (P10635 whole entry): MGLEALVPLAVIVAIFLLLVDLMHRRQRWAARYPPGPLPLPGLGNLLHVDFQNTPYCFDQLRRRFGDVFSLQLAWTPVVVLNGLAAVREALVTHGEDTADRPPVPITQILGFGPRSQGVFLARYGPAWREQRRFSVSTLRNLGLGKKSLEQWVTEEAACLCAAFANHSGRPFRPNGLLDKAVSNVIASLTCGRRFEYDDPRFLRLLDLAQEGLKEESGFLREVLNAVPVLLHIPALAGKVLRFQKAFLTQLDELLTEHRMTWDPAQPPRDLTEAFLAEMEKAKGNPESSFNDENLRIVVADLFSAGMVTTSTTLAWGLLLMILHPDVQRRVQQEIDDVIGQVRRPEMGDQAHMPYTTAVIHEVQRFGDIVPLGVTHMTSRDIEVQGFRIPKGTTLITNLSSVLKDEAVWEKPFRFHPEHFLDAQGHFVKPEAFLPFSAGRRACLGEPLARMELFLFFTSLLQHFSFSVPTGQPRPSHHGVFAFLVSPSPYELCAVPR

AUC/dose (Rhesus monkey [2]): 2.49 µM·kg·h/mg
IC50 [4]: 0.0005 µM
CLint scaled [5]: < 20 mL/min/kg
IC50 [6]: 0.258 µM
inhibition (INH) [7]: Not Active
IC50 (Cytochrome P450 3A4): 8.24 µM
IC50 (Steroid 21-hydroxylase): > 10 µM
bioavailability [9]: 88%
IC50 [10]: > 10 µM
clearance [11]: 19 mL/min/kg
Ratio IC50 (Homo sapiens [12]): 553
SMILES: Cc1c(F)cncc1-c1nc2cc(F)c(F)cc2n1C1CC1
Ratio IC50 (Homo sapiens [1]): > 1000
Ratio IC50 (Homo sapiens [3]): > 1000
Ratio IC50 (Homo sapiens [8]): > 1000
inhibition (V79): Active

SMILES: N#Cc1ccc(C2CCCc3cncn32)cc1 (stereo unspecified)
inhibition (Rhesus monkey [13]): Active

bioavailability [14]: 94%
clearance [15]: 7 mL/min/kg
fraction unbound at 4 h [16]: 0.14
IC50 (Aromatase): 1.27 µM
inhibition (INH) [7]: Not Active
Ratio IC50 (Homo sapiens [17]): 500
IC50 (Cytochrome P450 3A4): > 50 µM
IC50 (Steroid 21-hydroxylase): > 10 µM
AUC/dose (Rattus norvegicus): 6.55 µM·kg·h/mg
IC50 [10]: > 10 µM
inhibition (INH) (Cytochrome P450 2D6): Not Active
CLint scaled [18]: < 20 mL/min/kg
inhibition (INH) (Cytochrome P450 2C9): Not Active
Ratio IC50 (Homo sapiens [12]): 140
SMILES: CC(C)(O)c1cncc(-c2nc3cc(F)c(F)cc3n2C2CC2)c1
inhibition (V79): Active
